Screening data: PubChem, several laboratories
Most compounds without a hit are left out; they make up all but 2.5% or so of the library.
NadD block: NadD (S. aureus) enzyme inhibition. purified NadD enzyme, colorimetric absorbance read-out. inhibition, % at 20 µM. actives 0.78% (n = 360,000). AID 602399; in the data active = inhibition above about 26%
NR2E3 ag-1: agonists of human nuclear receptor NR2E3 | Q9Y5X4 | GST-NR2E3/biotin-RetCOR TR-FRET, 1536-well | inhibition of corepressor binding, % at 4.78 µM | actives 0.12% (n = 320,000);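 active = percent inhibition above the cutoff of mean plus 3 SD of all tested compounds, set per screening campaign, cut at about 20% in these data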;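 note: 0% = DMSO wells and 100% = biotin wells as full block of FRET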
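System: GST-NR2E3 and biotin-RetCOR proteins; probe or stimulus: 7 nM biotin-RetCOR; doses: compound at 4.8 µM, single dose; schedule: Compound–protein incubation for 5 h at 4 °C; detection: time-resolved FRET; read-out: percent inhibition; controls: biotin wells as high control, 0.6% DMSO wells as low control; format: 1536-well plates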
bovine MsrA act: activators of bovine methionine sulfoxide reductase A; AID 602163; activation, % at 10.6 µM; actives 0.3% (n = 360,000); purified bovine MsrA, absorbance read-out; in the data active = activation above about 7.5%;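 note: 0% = vehicle and 100% = reference activator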
MsrA inh: bovine MsrA inhibition. inhibition, % at 15.5 µM. actives 0.75% (n = 360,000). AID 651718. purified bovine MsrA, absorbance read-out; in the data active = inhibition above about 4.5%;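 note: 0% = vehicle wells with enzyme and 100% = reference inhibitor wells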
NR2E3 ag-2: activates human NR2E3 receptor | Q9Y5X4 | CHO-S Gal4-NCOR/VP16-NR2E3 two-hybrid, luciferase | inhibition of corepressor binding, % at 3.98 µM | actives 0.35% (n = 360,000) | AID 602229;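 active = inhibition above the mean of all tested compounds plus 3 SD, cut at about 70% in these data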;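 note: 0% = DMSO with NR2E3 transfected cells and 100% = cells lacking NR2E3 construct; higher means lower luciferase signal from less NR2E3 corepressor binding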
GalR3 antag: human GalR3 antagonism | O60755 | HEK293 GalR3-CNG cAMP membrane potential fluorescence; galR3 body fused to GalR1 C-terminus | inhibition, % at 3 µM | actives 0.44% (n = 360,000);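 active = inhibition above the screen-wide average plus 3 SD, cut at about 13% in these data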;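 note: forskolin and galanin both at EC90 stimulate the cells; cAMP rise reported by CNG channel membrane potential dye signal; 0% = forskolin plus galanin with DMSO and 100% = forskolin alone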
Target sequence (O60755 1-299 limits assumed): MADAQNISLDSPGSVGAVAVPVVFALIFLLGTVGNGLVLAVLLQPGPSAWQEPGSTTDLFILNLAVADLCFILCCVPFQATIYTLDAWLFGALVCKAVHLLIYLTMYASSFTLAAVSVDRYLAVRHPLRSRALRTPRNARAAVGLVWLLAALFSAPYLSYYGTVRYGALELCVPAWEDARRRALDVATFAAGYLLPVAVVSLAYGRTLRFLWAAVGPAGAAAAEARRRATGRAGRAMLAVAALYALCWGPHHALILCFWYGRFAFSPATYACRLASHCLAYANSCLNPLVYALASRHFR
Numbers without * were called inactive.

What do the screens show for `O=C(Nc1ccc(N2CCCCC2)c(S(=O)(=O)Nc2ccccc2Cl)c1)c1cccnc1`?
NadD block: 4.2; bovine MsrA act: 0.5; MsrA inh: 0.1; NR2E3 ag-2: -33.9; GalR3 antag: 1.4

How did CN(C)c1ccc(C=c2c3cc([N+](=O)[O-])ccc3n3c2cc(-c2ccccc2)[n+]3C)cc1 do in these assays?
NadD block: 48.1*; bovine MsrA act: -4.2; MsrA inh: 4.3; NR2E3 ag-2: -11.4; GalR3 antag: -1.5

Results for Cc1cc(C(=O)COC(=O)c2cc(O)c3ccccc3c2O)c(C)n1CC1CCCO1 (stereo unspecified) ?
NadD block: 35.9*; bovine MsrA act: -6.5; NR2E3 ag-2: 21.2

How did COc1ccc(S(=O)(=O)NCC(=O)N(Cc2ccco2)C(C(=O)NC(C)(C)C)C(C)C)cc1 (stereo unspecified) do in these assays?
NadD block: 1.7; NR2E3 ag-1: 0.5; bovine MsrA act: -0.2; MsrA inh: 0.6; NR2E3 ag-2: 3.6; GalR3 antag: -4.2

How did Cc1cccc(NC(=O)CSc2nnc(-c3ccco3)c(-c3ccco3)n2)c1 do in these assays?
NadD block: 11.0; bovine MsrA act: -10.0; MsrA inh: 4.9*; NR2E3 ag-2: -4.0; GalR3 antag: -1.5

What do the screens show for `Cc1ccnc(NC(=O)COC(=O)c2ccc(F)cc2F)n1`?
NadD block: -1.7; NR2E3 ag-1: 0.7; bovine MsrA act: -0.8; MsrA inh: 0.9; NR2E3 ag-2: 15.4; GalR3 antag: -7.2

What do the screens show for `Cc1ccc(NC(=S)N(C)C(c2ccccc2)c2ccccc2)cc1C`?
NadD block: -0.3; NR2E3 ag-1: -0.7; bovine MsrA act: -4.6; MsrA inh: 1.1; NR2E3 ag-2: -9.3; GalR3 antag: -9.4

How did O=C(CSC1=NCCS1)Nc1ccc2ccccc2c1 do in these assays?
NadD block: -6.7; NR2E3 ag-1: -1.4; bovine MsrA act: -5.0; MsrA inh: 1.3; NR2E3 ag-2: -11.0; GalR3 antag: -2.9

What do the screens show for `CN(C)c1nc(OCCNC(=O)Nc2ccccc2)nc(N2CCCCC2)n1`?
NadD block: -10.7; NR2E3 ag-1: 1.2; bovine MsrA act: -2.9; MsrA inh: 0.7; NR2E3 ag-2: -17.5; GalR3 antag: -4.9

How did O=C(CSc1n[nH]c(=O)[nH]c1=O)Nc1ccc2c(c1)C(=O)c1ccccc1C2=O do in these assays?
NadD block: 53.9*; NR2E3 ag-1: 4.1; bovine MsrA act: -0.8; MsrA inh: 0.3; NR2E3 ag-2: -29.9; GalR3 antag: -2.9

How did CCN(CC)c1ccc(/C=C/c2cccc[n+]2C)c(OC)c1 do in these assays?
NadD block: 14.2; NR2E3 ag-1: -8.7; bovine MsrA act: -2.5; MsrA inh: 0.3; NR2E3 ag-2: 0.3; GalR3 antag: 17.9*

Results for CN(Cc1ccccc1)Cc1c(F)cccc1F ?
NadD block: -6.4; NR2E3 ag-1: 2.4; bovine MsrA act: -2.5; MsrA inh: -0.8; NR2E3 ag-2: 12.5; GalR3 antag: -4.0

Results for Oc1ccc(Nc2nc3ccccc3nc2Nc2ccc(O)cc2)cc1 ?
NadD block: 4.8; NR2E3 ag-1: 1.9; bovine MsrA act: -1.8; NR2E3 ag-2: 95.4*

What do the screens show for `Cc1nn(CCC#N)c(NC(=O)c2ccc(Cl)cc2Cl)c1P(=O)(Nc1ccc([N+](=O)[O-])cc1)N1CCOCC1` (stereo unspecified)?
NadD block: -3.9; NR2E3 ag-1: 1.5; bovine MsrA act: -9.4; MsrA inh: 4.7*; NR2E3 ag-2: 10.0; GalR3 antag: -6.8

Results for COC1=CC(=O)C(O)=C(CCCCCCC/C=C/CCCCCCCC2=C(O)C(=O)C=C(OC)C2=O)C1=O ?
NadD block: 50.6*; NR2E3 ag-1: 3.4; bovine MsrA act: -9.3; NR2E3 ag-2: 23.4

Results for CCOC(=O)c1cc(-c2ccc(/C=N\n3cnnc3)o2)ccc1Cl ?
NadD block: -3.5; NR2E3 ag-1: 2.2; bovine MsrA act: -5.9; MsrA inh: 5.6*; NR2E3 ag-2: 13.2; GalR3 antag: -0.3

What do the screens show for `O=C(Sc1n[nH]c(=O)[nH]c1=O)c1ccccc1`?
NadD block: -7.0; bovine MsrA act: 10.2*; MsrA inh: 0.8; NR2E3 ag-2: 17.3; GalR3 antag: -4.0

How did Cc1ccc(-c2csc(Nc3ccc(C(=O)O)cc3)[n+]2Cc2ccccc2)cc1 do in these assays?
NadD block: 44.3*; NR2E3 ag-1: 5.4; bovine MsrA act: -12.9; MsrA inh: -1.1; NR2E3 ag-2: 0.8; GalR3 antag: 1.4

What do the screens show for `CSc1ccc(C(O)c2ncc(-c3cccc(OCc4ccccc4)c3)[nH]2)cc1` (stereo unspecified)?
NadD block: 15.3; bovine MsrA act: 1.1; MsrA inh: -0.6; NR2E3 ag-2: 35.4; GalR3 antag: -0.2

What do the screens show for `CC(C)(O)C#Cc1ccc(N2C(c3ccsc3)=Cc3ccc(F)cc3C2c2c[nH]c3ccc(C#N)cc23)cc1` (stereo unspecified)?
NadD block: 14.9; bovine MsrA act: -8.7; MsrA inh: 2.6; NR2E3 ag-2: -16.5; GalR3 antag: -6.2

Results for CCCCCC(=O)C(=O)c1ccc(O)cc1O ?
NadD block: 1.5; NR2E3 ag-1: 1.7; bovine MsrA act: -3.7; MsrA inh: 4.6*; NR2E3 ag-2: -16.8; GalR3 antag: -10.9

How did O=C(COC(=O)C1CC2C=CC1C2)Nc1ccccc1[N+](=O)[O-] (stereo unspecified) do in these assays?
NadD block: -6.0; bovine MsrA act: -0.5; MsrA inh: -1.3; NR2E3 ag-2: -21.9; GalR3 antag: -3.1

How did CC1CCN(S(=O)(=O)c2ccc(Cl)cc2Br)CC1 do in these assays?
NadD block: -1.1; NR2E3 ag-1: -1.3; bovine MsrA act: -4.0; MsrA inh: 8.8*; NR2E3 ag-2: -10.2; GalR3 antag: -1.7

Results for CCc1nnc(NC(=O)c2nc(S(=O)(=O)Cc3ccccc3)ncc2Cl)s1 ?
NadD block: 4.5; NR2E3 ag-1: 6.6; bovine MsrA act: -4.8; MsrA inh: 0.5; NR2E3 ag-2: 31.5; GalR3 antag: -8.1

Results for O=C(CSc1ccccc1F)NCC1(N2CCCCC2)CCCCC1 ?
NadD block: -3.5; NR2E3 ag-1: 4.8; bovine MsrA act: 0.9; MsrA inh: -0.6; NR2E3 ag-2: 17.3; GalR3 antag: -0.4

How did O=c1c2ccccc2sn1-c1nccs1 do in these assays?
NadD block: 12.6; bovine MsrA act: 17.0*; MsrA inh: 0.7; NR2E3 ag-2: 24.2; GalR3 antag: -2.5
